The record followed here is ChEMBL document CHEMBL1143402 (PLoS Med, 2006).

The term IC50 denotes the concentration needed to halve the response being measured.

Test [1] concerns Mycobacterium tuberculosis. Kind of test: Inhibition of fatty acid synthesis in Mycobacterium bovis BCG after 60 mins. The test is classed as functional, organism-based. To be noted: variant bovis BCG, 1 h. A digest of the protocol: (§1)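 M. bovis BCG culture incubated with compound or DMSO plus 2-^14C acetate at 37 °C for 60 min. Cells saponified with KOH/methanol, acid-extracted into hexane, methyl-esterified. Fatty and mycolic acid subclasses separated by two-solvent TLC (n = 3) and quantified by phosphorimaging as % of control.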

Test [2] deals with Mycobacterium tuberculosis. Kind of test: Inhibition of alpha-mycolic acid synthesis in Mycobacterium bovis BCG after 60 mins. In kind it is functional, organism-based. To be noted: variant bovis BCG, 1 h. The method, boiled down: as §1

`C[C@]1(COc2ccc(N3CCC(Oc4ccc(OC(F)(F)F)cc4)CC3)cc2)Cn2cc([N+](=O)[O-])nc2O1`: the IC50 in test [1] and in test [2] was > 0.25 µg/mL in each case.
With `NNC(=O)c1ccncc1` [ISONIAZID], the IC50 in test [1] is > 4 µg/mL.
